Assay: Toxicity liver stage against HepG2, at 10uM
Type: cell-based
Design: test concentration 10 uM, cell line HepG2-A16-CD81EGFP
Details: human, HepG2-A16-CD81EGFP cells; read-out: INHIBITION
How it was run: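 Uninfected HepG2-A16-CD81EGFP cells, 3 × 10^3 per well, 1536-well, plated on prespotted compound at 10 μM final, parasite-free screening media added to match infected plates; puromycin 10 μM positive, DMSO 0.5% negative; run in parallel with 48 h PbLuc assay at 37 °C, 5% CO2; viability by CellTiter-Glo luminescence, normalized to controls.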

Structure (SMILES)	cytotoxicity at 10 µM [%]
O=C(NC[C@H]1OC[C@@H](NC2CCC(F)(F)CC2)[C@@H]1O)C1CC1	-1.39
Fc1ccc(-c2noc([C@@H]3Cc4nc[nH]c4CN3)n2)cc1	-5.9
O=C(O)CCCC(=O)N1CCC(c2noc3cc(F)ccc23)CC1	-4.66
Cn1c(C(=O)N2CC[C@@]3(O)CCCC[C@H]3C2)cc2ccccc21	-46.8
Cc1cccc(-n2ncc3c(=O)n(CCN4CCCCC4)cnc32)c1C	-6.57
C[C@H]1C[C@H]2CN(C(=O)C3=CCCC3)CC[C@H]2O1	3.76
O=C(O)c1ccc2[nH]cc(CN3CCOCC3)c2c1	-9.48
CC(C)c1nnc2ccc(N3CCC(C(=O)O)CC3)nn12	-1.92
COc1ccc(NC(=O)N2CCCC2c2ccco2)cc1OC (stereo unspecified)	-7.07
COc1nn(C)c2c1CCCN(C(=O)c1ccccc1)C2	-9.76
C[C@H]1C[C@H]2CN(C(=O)c3ccncn3)CC[C@H]2O1	-20.9
Cc1nc([C@@H]2C[C@@H]3CCN(C(=O)c4ccnnc4)C[C@H]3O2)sc1C	2.68
COc1ccc2c(c1)C1(CCN(Cc3ccncc3)CC1)N(C)CC2	-14.2
CCCn1nccc1C(=O)Nc1nc(C)c(C)s1	-6.19
CCn1ccc(NC(=O)c2cc(C)on2)n1	-2.23
CCn1nc(C)c2nc(C(C)C)nc(NCCCO)c21	6.48
Cc1nn(CC(C)C)cc1S(=O)(=O)N(C)Cc1nonc1C	11.3
COCc1ccc(OC)c(CNC2CCCNC2=O)c1 (stereo unspecified)	3.66
O=C(O)[C@@H]1CCN(C(=O)Cc2ccccn2)[C@@H]1c1ccc(F)cc1	4.22
O[C@H]1CN(Cc2c[nH]nc2-c2ccccc2)CC[C@@]12CCCO2	10.3
CN(C)S(=O)(=O)N1CCC(c2ccncn2)CC1	-20.5
O=C(O)c1ccccc1CN1CCC(c2ccnc3ccnn23)CC1	-37.8
CC(C)c1cc(O)nc(C2CCCN2C(=O)C2CC2)n1 (stereo unspecified)	-25.1

Structure (SMILES)	cytotoxicity at 10 µM [%]
Cc1c(C2CCCN(C(=O)c3ccn(C)n3)C2)n2c(nc1=O)CCC2 (stereo unspecified)	0.862
CC(=O)Nc1nc(C2CCN(C(=O)c3ccncc3)CC2)cs1	-9.44
COc1ccc(Cl)cc1CN1CC(n2cccn2)C1	-1.73
CN(CCSc1nncn1C(C)(C)C)c1ccccc1	24
CNS(=O)(=O)CC1CCCN1c1ccccn1 (stereo unspecified)	2.83
CCNC(=O)c1ccc(NC2CCOC3(CCCCC3)C2)nn1 (stereo unspecified)	-3
O=C(NC1CC1)c1ccc(SCc2cscn2)cc1	1.26
CC(CNS(N)(=O)=O)Oc1ccc(Cl)cc1 (stereo unspecified)	-5.37
CN(C)c1ccc(C(=O)Nc2cnn(Cc3ccccn3)c2)cc1	-8.36
CCc1ccc(NC(C(N)=O)c2ccc(F)cc2)cc1 (stereo unspecified)	2.27
COc1ccc(Cl)cc1CCNC(=O)NCc1cnn(C)c1C	3.87
O=C(CNC(=O)c1ccccc1Cl)Nc1nccs1	-3.09
CCc1nccn1CC1CCCN1S(=O)(=O)N1CCCOCC1 (stereo unspecified)	-11.5
CCn1ccnc1S(=O)(=O)Cc1c(C)cc(C)c(C(C)=O)c1C	8.5
CN(C)C(=O)c1cccc(CCNS(C)(=O)=O)c1	-6.46
CCc1nnc(SC2CCCN(c3cccc(F)c3)C2=O)n1C (stereo unspecified)	7.17
CC(C)(C)OC(=O)NCC1CCCCN1Cc1ccccn1 (stereo unspecified)	-3.59
CC(C)CCNC(=O)c1cccnc1Oc1cccnc1	-0.379
COc1ccnc(N2CCN(C(=O)c3cnc(C4CC4)s3)CC2)n1	-5.35
Cc1noc(CN(CCc2ccco2)Cc2cccc(C#N)c2)n1	3.04
CC(C)(C(=O)NCC(=O)NCc1ccccc1)c1ccccc1F	4.63
CC(C)C(=O)N1CCC(NC2CCSCC2)C1 (stereo unspecified)	-3.54
CC(C)(C)NC(=O)Cn1cc(C(N)=O)c(-c2ccccc2)n1	-12.8

Structure (SMILES)	cytotoxicity at 10 µM [%]
CC(NS(=O)(=O)CCc1ccccn1)c1ccccc1Br (stereo unspecified)	-4.74
CCc1nnc2n1CCN(C(=O)C(OC)c1ccccc1)C2 (stereo unspecified)	3.65
COCCN(Cc1ccccc1)Cc1nc(-c2ccsc2)no1	5.6
O=C(Nc1ccccc1Cn1cccn1)N1CCCC(N2CCCC2)C1 (stereo unspecified)	5.6
COC(=O)NC1(C(=O)Nc2ccc(-c3cc[nH]n3)cc2)CCCC1	-11.2
CCOCCN1CCN(CC(O)c2ccc(OC)cc2)CC1 (stereo unspecified)	-2.28
COc1c(C)cnc(CN2CCCC2c2noc(C)n2)c1C (stereo unspecified)	-3.75
Cc1cc(CNC(=O)N2CCOC(c3ccccc3Cl)C2)no1 (stereo unspecified)	0.658
CC(C)Cn1ccnc1CNC(=O)N1CCCC1CN1CCOCC1 (stereo unspecified)	-6.29
Cc1cc(C2CCCN2S(=O)(=O)c2cnn(C)c2)on1 (stereo unspecified)	-5.22
CCc1nc(C2CCCN2c2ncc(C(F)(F)F)cc2Cl)no1 (stereo unspecified)	5.64
COC(=O)CNC(=O)C1(NC(=O)c2ccc3[nH]ncc3c2)CCCC1	-2.23
CCN(CC1CCCO1)S(=O)(=O)N1CCCCCC1 (stereo unspecified)	-1
CC(O)CN1CCN(C(=O)c2cn(-c3ccccc3Cl)nn2)CC1 (stereo unspecified)	0.361
O=C(O)c1csc(S(=O)(=O)N2CCCc3ccc(F)cc32)c1	16.6
CC(O)CC(C)(C)CNC(=O)NCc1cccc(-n2cncn2)c1 (stereo unspecified)	-4.79
CS(=O)(=O)c1ccc(OCCNCc2ccc(F)cc2F)cc1	-8.25
CC(=O)N1CCO[C@@H]2CN(S(=O)(=O)c3ccc(C)cc3)CC[C@@H]2C1	8.28
O=C(Nc1ccccc1)N1CC(C(=O)N2CCCC2)C2(CCOCC2)C1 (stereo unspecified)	-82.4
Cc1cn2c(=O)c(-c3ccnc(NC4CCOCC4)n3)cnc2s1	-5.5
COCCNS(=O)(=O)c1cccc2c1CN(C(=O)c1ccoc1)CC2	-3.88
COc1ccc(OCc2cc(C(=O)N3CCCCO3)n[nH]2)c(Cl)c1	8.15
Cc1cncc(C(=O)N2CCNCC2C(=O)NCc2ccncc2)c1 (stereo unspecified)	-4

Structure (SMILES)	cytotoxicity at 10 µM [%]
O=C(Nc1cnc2n1CCCC2)c1cccc(OCC(F)(F)F)c1	-0.651
CC(C)=CCN1CCN(S(=O)(=O)c2cn(C)cn2)[C@H]2CS(=O)(=O)C[C@H]21	0.634
O=C(c1ccc(O)cn1)N1CCOC(Cc2cccc(C(F)(F)F)c2)C1 (stereo unspecified)	5.08
CCc1cc(NC2CCOCC2)n2nc(C)c(C)c2n1	0.551
CCNc1ccnc(NC2CCN(CC(N)=O)CC2)n1	-15.7
CNc1ncc(CN(C)c2nc(C)c3ccc(S(C)(=O)=O)cc3n2)cn1	-3.66
Cc1cc(=O)c2ccccc2n1CC1CCCN(C)C1 (stereo unspecified)	-5.82
Cc1nc(C(C)C)cc(N2CCC3(CCC(=O)N(CC4CC4)C3)CC2)n1	-2.99
CC(C)Cc1cc(C(=O)NCC(c2ccc(F)cc2)N(C)C)n(C)n1 (stereo unspecified)	-3.97
COc1cccn(CC(=O)N2CCC3(CCNCC3)C2)c1=O	-11.4
CCCc1cc(C(=O)N(Cc2cccnc2)C2CCCCC2)[nH]n1	-11.2
COc1ccc2c(c1)OCC(C(=O)NCc1ncc3c(n1)CCC3)C2 (stereo unspecified)	2.15
O=C(CC[C@@H]1CCCN2CCCC[C@H]12)N1CCC(c2nnc[nH]2)CC1	2.61
CC(=O)N1CCCCC1c1ncnn1-c1ccc2nc(C)sc2c1 (stereo unspecified)	-12
Cc1ccc2cc(C3(O)CCN(C(=O)CN4CCCC4)CC3)ccc2n1	2.57
COc1ccc(C2CC(=O)Nc3c2cnn3C2CCCC2)cc1 (stereo unspecified)	-9.41
CN(Cc1ccsc1)C(=O)c1cc2c([nH]c1=O)CCC2	-12.4
COC1CCN(C(=O)CCn2cccn2)CC1	-13.4
Cc1nc(C)n(CC2CCCN2CCCc2nc3ccccc3o2)n1 (stereo unspecified)	-8.58
Cn1cnc(S(=O)(=O)NCCCN2CCCC2)c1Cl	-11.6
Cc1csc(N2CCN(C(=O)C3(C#N)CCCC3)CC2)n1	-12.6
CN(Cc1ccccc1)C(=O)CN1CCOC(Cn2cncn2)C1 (stereo unspecified)	-3.66
CCNC(=O)NC(=O)CNc1cc(C#N)ccc1OCC	-19.7

Structure (SMILES)	cytotoxicity at 10 µM [%]
CN(Cc1ccc(O)cc1)C(=O)NCc1nnc2n1CCCCC2	-11.1
COc1ccc(-c2nc(CN3CCc4cnc(C)nc4C3)no2)cc1	-7.1
CCn1cnnc1CNC(=O)NC(c1cccs1)C1CCCC1 (stereo unspecified)	-11.2
Cc1cnc(CN(C)C2CCN(CCCc3ccccc3)C2)o1 (stereo unspecified)	-4.02
Cc1noc(C)c1CN(C)C(=O)c1ccc(C(F)(F)F)nc1	-10
Cc1nc(C2CCCN2CC(=O)Nc2cc(C(C)(C)C)nn2C)no1 (stereo unspecified)	-10.9
O=C(NCCCn1nc2ccccn2c1=O)NCc1ccccc1	-16.1
CCN1C[C@H]2[C@@H](C1)N(C(=O)Cc1ccsc1)CC[C@H]2OC	6.8
O=C(C1=CCCC1)N1CCC[C@]2(C[C@@H](OCc3ccncc3)CO2)C1	-6.5
Fc1cccc(N2CCCC3(CN(Cc4ccccn4)CCO3)C2)c1 (stereo unspecified)	2.29
CCN1CCN(C)C(=O)C12CCN(Cc1ccsc1)CC2	1.14
O=C1CCCN1Cc1nnc2n1CCCN(Cc1ccco1)C2	3.24
CC1c2ncc(Cn3cccn3)n2CCN1Cc1cccnc1 (stereo unspecified)	6.49
CN(C)C(=O)N1C[C@H]2CCC[C@@]2(COc2ccccn2)C1	3.24
CN1[C@@H](C(=O)NCC2CC2)C[C@@H]2CN(Cc3ccsc3)C[C@@H]21	-4.04
Cc1occc1C(=O)N1CCC[C@]2(C[C@@H](OCc3ccncc3)CO2)C1	-6.25
CSc1ncc(C(=O)N2C[C@@H]3CC[C@H]2CN(S(=O)(=O)N(C)C)C3)cn1	0.0773
COC(=O)Cn1c(=O)[nH]c2cn(-c3cccc(C)c3)c(=O)n21	5.42
Cn1cccc1C(=O)N1C[C@@H]2CC[C@H]1CN(Cc1cscn1)C2	2.9

Source: ChEMBL document CHEMBL4513216, “Probing the Open Global Health Chemical Diversity Library for Multistage-Active Starting Points for Next-Generation Antimalarials” (ACS Infect Dis, 2020)
